Source: PubChem BioAssay (several laboratories)
Hits are enriched below; roughly 1.2% of the tested compounds scored in any of these assays.
ABHD5-PLIN5 inh: ABHD5-PLIN5 interaction inhibitors, primary screen, cell lysate, split luciferase complementation, luminescence | Perilipin-5 (Homo sapiens) + 1-acylglycerol-3-phosphate O-acyltransferase ABHD5 (Homo … | Split G. princeps luciferase complementation, 4 h | inhibition, % at 4 µM | 0.78% of 360,000 active;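 active means inhibition above the mean inhibition across every tested compound plus 3 SD, cut at about 22% in these data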;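 further: 0% = DMSO only wells and the 100% control is not disclosed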
Target sequence (Q00G26 whole entry, looked up): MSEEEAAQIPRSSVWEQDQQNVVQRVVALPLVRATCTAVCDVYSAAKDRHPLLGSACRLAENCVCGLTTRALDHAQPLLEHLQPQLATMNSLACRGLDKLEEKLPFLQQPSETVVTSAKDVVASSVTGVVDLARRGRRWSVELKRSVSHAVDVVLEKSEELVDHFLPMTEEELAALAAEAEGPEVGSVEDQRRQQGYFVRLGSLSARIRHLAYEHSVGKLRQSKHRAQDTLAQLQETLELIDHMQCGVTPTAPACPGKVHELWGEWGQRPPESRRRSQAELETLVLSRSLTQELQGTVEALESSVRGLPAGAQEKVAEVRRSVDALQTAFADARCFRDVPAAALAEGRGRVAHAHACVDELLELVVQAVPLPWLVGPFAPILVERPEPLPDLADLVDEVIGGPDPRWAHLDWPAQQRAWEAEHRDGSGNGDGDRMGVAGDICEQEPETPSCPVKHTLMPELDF
Target sequence (Q8WTS1 whole entry, looked up): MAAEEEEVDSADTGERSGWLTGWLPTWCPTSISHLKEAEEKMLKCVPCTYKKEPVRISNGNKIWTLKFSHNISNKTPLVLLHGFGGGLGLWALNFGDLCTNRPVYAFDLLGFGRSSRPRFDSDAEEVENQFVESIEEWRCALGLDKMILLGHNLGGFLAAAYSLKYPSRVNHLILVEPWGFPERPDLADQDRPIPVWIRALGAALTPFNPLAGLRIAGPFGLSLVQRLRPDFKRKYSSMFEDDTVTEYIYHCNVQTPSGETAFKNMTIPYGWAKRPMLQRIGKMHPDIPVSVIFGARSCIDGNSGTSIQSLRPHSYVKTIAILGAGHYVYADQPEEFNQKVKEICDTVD
A3A deaminase: APOBEC3A ssDNA deaminase inhibitors, primary screen, selectivity assay for APOBEC3G inhibitor project, biochemical, FAM/TAMRA oligo cleavage fluorescence; AID 493011, 2011; inhibition, % at 20 µM; recombinant A3A, FAM/TAMRA ssDNA deamination fluorescence; 0.41% of 330,000 active;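 active means at least 40% inhibition at 20 µM here, with at most 30% in a related deaminase screen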;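 further: plate controls were A3A with DMSO for no effect and wells lacking A3A enzyme for full effect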
APOBEC3G inh: APOBEC3G DNA deaminase inhibitors, primary screen, biochemical, fluorescence, single-stranded DNA substrate, uHTS; DNA dC->dU-editing enzyme APOBEC-3G (Homo sapiens), Q9HC16; recombinant A3G, ssDNA deamination FAM/TAMRA fluorescence; inhibition, % at 20 µM; 0.28% of 330,000 active; AID 493012, 2011;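 active means inhibition of at least 40% at 20 µM, with no more than 30% in the related APOBEC3A deaminase screen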;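 further: plate controls were DMSO wells with A3G for no effect and wells lacking A3G enzyme for full effect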
FN deposition inh: inhibitors of fibronectin matrix deposition, primary screen, AH1F cells, Alexa488-fibronectin fluorescence, plate reader; inhibition, % at 12.6 µM; AH1F fibroblasts, overnight; AID 743247, 2014; 0.086% of 350,000 active;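 active means mean inhibition across replicates of 30% or more, regardless of how many single replicates reach that level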;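 further: positive control wells lacked labelled fibronectin entirely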
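material = AH1F fibroblast monolayer depositing Alexa488-labelled fibronectin into matrix | amount = 10000 AH1F cells/well | buffer or medium = DMEM plus 2% serum, read in PBS | incubation = 1 h cell adhesion before compound, then overnight fibronectin incubation | detection = fluorescence at 485 nm excitation, 525 nm emission | evaluation = percent inhibition as loss of matrix-bound fibronectin fluorescence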
APOBEC3G confirm: APOBEC3G deaminase inhibitor retest, confirmation, biochemical, fluorescence, single-stranded DNA substrate, single concentration; shares compounds with APOBEC3G inh; recombinant A3G ssDNA deaminase, UDG/FAM-TAMRA fluorescence; inhibition, % at 20 µM; 72% of 890 active; AID 493152, 2011;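 active means inhibition reaching a set limit in any replicate at 20 µM, the limit being 80% of the first screen's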
UDG A3G counter: E. coli UDG inhibitors, confirmation, counter-screen for APOBEC3G inhibitor project, biochemical, single concentration, fluorescence, FAM/TAMRA oligo; shares compounds with APOBEC3G inh; UDG counterscreen; inhibition, % at 20 µM; 710 tested, under 10 active; AID 504715, 2011;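 active means compounds giving 40% or more inhibition at 20 µM in any one of the three replicates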;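 further: plate controls were DMSO wells with UDG and oligo for no effect and DMSO wells lacking both for full effect; inhibitors lower the FAM signal released by uracil excision and alkaline cleavage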
An asterisk follows results filed as active.

For Cc1ccc(-c2csc3n[nH]c(=S)n23)cc1 the results were ABHD5-PLIN5 inh -14, A3A deaminase -5, APOBEC3G inh 60*, APOBEC3G confirm 82* and UDG A3G counter -1.
For C#CCOCCOCCOCCNc1nc(N2CCN(C(=O)CCCCCCCCCCNC(=O)Cn3cc(C[C@@H](C)O)nn3)CC2)nc(N2CCN(C(=O)CCCCCCCCCCNC(=O)[C@@H](CCSC)n3cc(CCO)nn3)CC2)n1 the results were ABHD5-PLIN5 inh 11, A3A deaminase 0 and APOBEC3G inh -4.
Screening CN1c2ccc(-c3ccccc3)cc2[C@H]2[C@H](CCN2C(=O)c2ccccn2)[C@@H]1CO returned FN deposition inh 14.
`CCc1n[nH]c(=S)n1/N=C/c1c(O)ccc2ccccc12` gave ABHD5-PLIN5 inh 8, A3A deaminase -5, APOBEC3G inh 52*, FN deposition inh -3, APOBEC3G confirm 75* and UDG A3G counter 3.
O=C(C[C@H]1CC[C@H](NC(=O)NC2CCCCC2)[C@H](CO)O1)NCc1ccc(F)cc1 was read as FN deposition inh -7.
For O=C(O)c1ccccc1C(=O)Nc1n[nH]c(=S)s1 the results were ABHD5-PLIN5 inh -10, A3A deaminase 2, APOBEC3G inh 64*, APOBEC3G confirm 44* and UDG A3G counter -2.
`CCCNC(=O)C[C@H]1CC[C@@H]2[C@H](COC[C@H](O)CN2C(=O)Nc2ccccc2OC)O1` gave FN deposition inh -10.
For N#C/C(=C/c1ccc(CNC(=O)C(=O)Nc2cc(Cl)cc(Cl)c2)o1)C(=O)NCc1cccnc1 the results were ABHD5-PLIN5 inh 0, A3A deaminase -5, APOBEC3G inh -7 and FN deposition inh -5.
Cc1ccc(C(=O)N/C(=C\c2ccc(-c3cc(Cl)ccc3Cl)o2)C(=O)NCc2cccnc2)cc1 was read as ABHD5-PLIN5 inh 2, A3A deaminase -5 and APOBEC3G inh -7.
For S=c1[nH]nc(-c2ccco2)n1/N=C/c1cccs1 the results were ABHD5-PLIN5 inh -4, A3A deaminase -1, APOBEC3G inh 62*, FN deposition inh 10, APOBEC3G confirm 81* and UDG A3G counter -2.
Screening O=C(Nc1nnc(COc2ccc(Cl)cc2)s1)c1ccco1 returned ABHD5-PLIN5 inh 3, A3A deaminase 5, APOBEC3G inh 71*, FN deposition inh -2, APOBEC3G confirm 43* and UDG A3G counter -3.
For CCOc1ccccc1/C=C/C(=O)c1ccc(Cl)cc1 the results were ABHD5-PLIN5 inh 2, A3A deaminase 3, APOBEC3G inh 21 and FN deposition inh -5.
Screening NC(=O)c1cc(-c2ccccc2)nc(N2CCOCC2)n1 returned ABHD5-PLIN5 inh 1, A3A deaminase -2 and APOBEC3G inh -6.
Screening COc1cc(SSc2cc(OC)cc([N+](=O)[O-])c2N)c(N)c([N+](=O)[O-])c1 returned ABHD5-PLIN5 inh -9, A3A deaminase -2, APOBEC3G inh 42*, FN deposition inh -6, APOBEC3G confirm 79* and UDG A3G counter 10.
Screening C#CCOCCOCCOCCNc1nc(N2CCN(C(=O)CCCCCCCCCCNC(=O)[C@H](CCCCN)n3cc(CCO)nn3)CC2)nc(N2CCN(C(=O)CCCCCCCCCCNC(=O)[C@H](CCCCN)n3cc(C[C@@H](C)CC)nn3)CC2)n1 returned A3A deaminase -8 and APOBEC3G inh -8.
`CCNC(=O)C[C@H]1CC[C@@H]2[C@H](COc3ccc(NC(=O)c4ccccc4)cc3C(=O)N2C)O1` gave FN deposition inh -8.
